{"source": "ChEMBL document CHEMBL3822391", "about": "“Synthesis and Biological Evaluation of Vitamin D3 Metabolite 20S,23S-Dihydroxyvitamin D3 and Its 23R Epimer” (J Med Chem, 2016)", "key": {"[1]": {"assay": "Antiinflammatory activity in DBA/1 mouse splenocytes assessed as upregulation of LAIR1 level by measuring mean fluorescence intensity at 100 nM by flow cytometry (reference value: 766 +/- 22 au)", "assay_type": "functional, cell-based", "conditions": "Splenocyte", "how_it_was_run": "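Splenocytes from DBA/1 mice were cultured in EMEM with 9% charcoal-stripped FBS and treated overnight at 10^-7 M, with an ethanol vehicle control. Cells were stained with fluorochrome anti-CD4 and anti-LAIR1. LAIR1 mean fluorescence was read by multiparameter flow cytometry, gated on CD4 cells.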"}, "[2]": {"biological_target": "T1, Vitamin D3 receptor (Homo sapiens) (UniProt P11473)", "T1 sequence (whole entry)": "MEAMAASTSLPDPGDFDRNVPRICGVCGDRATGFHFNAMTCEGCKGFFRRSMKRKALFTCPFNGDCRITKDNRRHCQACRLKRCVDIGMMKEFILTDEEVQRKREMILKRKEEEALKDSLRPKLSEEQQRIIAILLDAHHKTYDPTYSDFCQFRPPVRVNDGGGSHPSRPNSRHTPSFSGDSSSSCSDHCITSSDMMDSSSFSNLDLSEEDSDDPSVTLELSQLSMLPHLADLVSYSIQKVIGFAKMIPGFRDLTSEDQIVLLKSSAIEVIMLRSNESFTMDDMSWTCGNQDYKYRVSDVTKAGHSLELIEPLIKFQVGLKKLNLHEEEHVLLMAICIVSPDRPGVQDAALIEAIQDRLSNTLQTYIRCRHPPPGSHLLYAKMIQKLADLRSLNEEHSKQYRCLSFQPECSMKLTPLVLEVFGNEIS", "assay": "Activation of VDR in human Caco2 cells expressing lentiviral VDRE-luciferase vector assessed as VDRE-mediated transcriptional activity up to 1000 nM measured after 24 hrs by luciferase transcriptional reporter assay", "assay_type": "cell-based", "conditions": "Caco-2", "how_it_was_run": "(§1)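 Cells carry a lentiviral VDRE-luciferase reporter and were selected for 1 week with an extra 1.0 µg/mL puromycin. Growth media: Caco-2 in DMEM with 10% FBS; HaCaT in the same with 5% FBS; Jurkat in RPMI 1640 with 10% FBS. Cells were plated in FBS-free medium for 24 h, then given serial concentrations (final DMSO 0.1%) for 24 h. ONE-Glo luminescence was read after 5 min at room temperature. Triplicates.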"}, "[3]": {"biological_target": "T2, 25-hydroxyvitamin D-1 alpha hydroxylase, mitochondrial (Mus musculus, UniProt O35084)", "T2 sequence (O35084 whole entry)": "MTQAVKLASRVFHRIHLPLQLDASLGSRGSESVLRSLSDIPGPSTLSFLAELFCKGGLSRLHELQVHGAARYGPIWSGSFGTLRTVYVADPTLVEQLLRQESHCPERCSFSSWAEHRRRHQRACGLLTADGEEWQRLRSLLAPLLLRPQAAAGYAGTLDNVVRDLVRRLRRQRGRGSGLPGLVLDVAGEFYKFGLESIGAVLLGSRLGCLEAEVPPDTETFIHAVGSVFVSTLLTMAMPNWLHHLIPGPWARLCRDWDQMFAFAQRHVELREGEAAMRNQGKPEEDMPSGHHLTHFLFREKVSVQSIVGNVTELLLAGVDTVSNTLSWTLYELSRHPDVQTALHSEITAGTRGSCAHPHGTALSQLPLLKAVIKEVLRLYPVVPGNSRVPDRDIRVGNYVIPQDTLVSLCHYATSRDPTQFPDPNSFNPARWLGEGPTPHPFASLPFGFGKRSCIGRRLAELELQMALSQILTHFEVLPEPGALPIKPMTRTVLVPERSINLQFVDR", "assay": "Ratio of Kcat to Km for mouse CYP27B1 measured per mol of phospholipid after 3 mins by HPLC", "assay_type": "ADME", "conditions": "0.05 h", "how_it_was_run": "(§2)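 Substrate was incorporated into phospholipid vesicles at 0.0025–0.07 mol/mol PL and incubated 3 min with 0.1 µM mouse CYP27B1. Product was quantified by HPLC. Km and kcat came from a Michaelis–Menten fit, given as mean ± standard error of the curve fit.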"}, "[4]": {"assay": "Growth inhibition of human SK-MEL-188 cells measured after 48 hrs by MTS/PMS assay", "assay_type": "functional", "conditions": "SK-MEL-188, 48 h"}, "[5]": {"biological_target": "T1, Vitamin D3 receptor (Homo sapiens)", "assay": "Activation of VDR in human HaCaT cells expressing lentiviral VDRE-luciferase vector assessed as VDRE-mediated transcriptional activity up to 1000 nM measured after 24 hrs by luciferase transcriptional reporter assay", "assay_type": "cell-based", "how_it_was_run": "as §1"}, "[6]": {"biological_target": "T2, 25-hydroxyvitamin D-1 alpha hydroxylase, mitochondrial", "assay": "Activity of mouse CYP27B1 assessed as compound hydroxylation measured per mol of phospholipid after 3 mins by HPLC", "assay_type": "ADME", "conditions": "0.05 h", "how_it_was_run": "as §2"}, "[7]": {"biological_target": "T1, Vitamin D3 receptor (Homo sapiens)", "assay": "Activation of VDR in human Jurkat cells expressing lentiviral VDRE-luciferase vector assessed as VDRE-mediated transcriptional activity up to 1000 nM measured after 24 hrs by luciferase transcriptional reporter assay", "assay_type": "cell-based", "how_it_was_run": "as §1"}, "Vitamin D3 receptor [8]": {"biological_target": "T3, Vitamin D3 receptor (Homo sapiens, UniProt P11473)", "T3 sequence (P11473 whole entry)": "T1 sequence (whole entry)", "assay": "Activation of VDR in human Jurkat cells expressing lentiviral VDRE-luciferase vector assessed as VDRE-mediated transcriptional activity measured after 24 hrs by luciferase transcriptional reporter assay", "assay_type": "cell-based"}, "Vitamin D3 receptor [9]": {"biological_target": "T3, Vitamin D3 receptor", "assay": "Activation of VDR in human HaCaT cells expressing lentiviral VDRE-luciferase vector assessed as VDRE-mediated transcriptional activity measured after 24 hrs by luciferase transcriptional reporter assay", "assay_type": "cell-based"}, "Vitamin D3 receptor [10]": {"biological_target": "T3, Vitamin D3 receptor", "assay": "Activation of VDR in human Caco2 cells expressing lentiviral VDRE-luciferase vector assessed as VDRE-mediated transcriptional activity measured after 24 hrs by luciferase transcriptional reporter assay", "assay_type": "cell-based, Caco-2"}}, "note": "Calls of active or inactive are those of the source. No cut-off for these calls is given here."}
{"molecule": "C=C1CC[C@H](O)C/C1=C/C=C1\\CCC[C@@]2(C)[C@H]1CC[C@@H]2[C@@](C)(O)C[C@@H](O)CC(C)C", "values": [{"measurement": "Flu intensity", "setting": "[1]", "value": 1480, "unit": "a.u."}, {"measurement": "Activity", "setting": "[2]", "value": "inactive"}, {"measurement": "Kcat/Km", "setting": "[3]", "value": 4731}, {"measurement": "IC50", "setting": "[4]", "value": 0.01, "unit": "nM"}, {"measurement": "Activity", "setting": "[5]", "value": "inactive"}, {"measurement": "Km", "setting": "[6]", "value": 5.2, "unit": "×10⁻³ mol/mol"}, {"measurement": "Activity", "setting": "[7]", "value": "inactive"}]}
{"molecule": "C=C1/C(=C\\C=C2/CCC[C@]3(C)[C@@H]([C@H](C)OCCC(C)(C)O)CC[C@@H]23)C[C@@H](O)C[C@@H]1O", "note": "[MAXACALCITOL]", "values": [{"measurement": "Flu intensity", "setting": "[1]", "value": 1480, "unit": "a.u."}, {"measurement": "EC50", "setting": "Vitamin D3 receptor [8]", "value": 0.855, "unit": "nM"}, {"measurement": "EC50", "setting": "Vitamin D3 receptor [9]", "value": 160, "unit": "nM"}, {"measurement": "EC50", "setting": "Vitamin D3 receptor [10]", "value": 144, "unit": "nM"}]}
{"molecule": "C=C1/C(=C\\C=C2/CCC[C@@]3(C)[C@H]2CC[C@@H]3[C@@](C)(O)C[C@@H](O)CC(C)C)C[C@@H](O)C[C@@H]1O", "values": [{"measurement": "Flu intensity", "setting": "[1]", "value": 1480, "unit": "a.u."}, {"measurement": "EC50", "setting": "Vitamin D3 receptor [8]", "value": 203, "unit": "nM"}, {"measurement": "IC50", "setting": "[4]", "value": 0.01, "unit": "nM"}, {"measurement": "EC50", "setting": "Vitamin D3 receptor [9]", "value": 175, "unit": "nM"}, {"measurement": "EC50", "setting": "Vitamin D3 receptor [10]", "value": 241, "unit": "nM"}]}
{"molecule": "C=C1/C(=C\\C=C2/CCC[C@@]3(C)[C@H]2CC[C@@H]3[C@@](C)(O)C[C@H](O)CC(C)C)C[C@@H](O)C[C@@H]1O", "values": [{"measurement": "Flu intensity", "setting": "[1]", "value": 1480, "unit": "a.u."}, {"measurement": "EC50", "setting": "Vitamin D3 receptor [8]", "value": 30.6, "unit": "nM"}, {"measurement": "IC50", "setting": "[4]", "value": 0.01, "unit": "nM"}, {"measurement": "EC50", "setting": "Vitamin D3 receptor [9]", "value": 117, "unit": "nM"}, {"measurement": "EC50", "setting": "Vitamin D3 receptor [10]", "value": 172, "unit": "nM"}]}
{"molecule": "C=C1/C(=C\\C=C2/CCC[C@]3(C)[C@@H]([C@H](C)CCCC(C)(C)O)CC[C@@H]23)C[C@@H](O)C[C@@H]1O", "values": [{"measurement": "Flu intensity", "setting": "[1]", "value": 1360, "unit": "a.u."}]}
{"molecule": "C=C1CC[C@H](O)C/C1=C/C=C1\\CCC[C@@]2(C)[C@H]1CC[C@@H]2[C@@](C)(O)C[C@H](O)CC(C)C", "values": [{"measurement": "Flu intensity", "setting": "[1]", "value": 1480, "unit": "a.u."}, {"measurement": "EC50", "setting": "Vitamin D3 receptor [8]", "value": 653, "unit": "nM"}, {"measurement": "Kcat/Km", "setting": "[3]", "value": 5087}, {"measurement": "IC50", "setting": "[4]", "value": 0.01, "unit": "nM"}, {"measurement": "EC50", "setting": "Vitamin D3 receptor [9]", "value": 484, "unit": "nM"}, {"measurement": "EC50", "setting": "Vitamin D3 receptor [10]", "value": 562, "unit": "nM"}, {"measurement": "Km", "setting": "[6]", "value": 2.3, "unit": "×10⁻³ mol/mol"}]}
